Source: ChEMBL document CHEMBL1122942, “Conformationally defined adrenergic agents. 1. Design and synthesis of novel alpha 2 selective adrenergic agents: electrostatic repulsion based conformational prototypes” (J Med Chem, 1985)

Legend:
[1] = biological target: T1, Adrenergic receptor alpha-2 (Rattus norvegicus, UniProt P22086+P19328+P22909); test: Binding affinity towards alpha-2 adrenergic receptor in rat using [3H]rauwolscine as radioligand
T1 sequence (P22086 whole entry): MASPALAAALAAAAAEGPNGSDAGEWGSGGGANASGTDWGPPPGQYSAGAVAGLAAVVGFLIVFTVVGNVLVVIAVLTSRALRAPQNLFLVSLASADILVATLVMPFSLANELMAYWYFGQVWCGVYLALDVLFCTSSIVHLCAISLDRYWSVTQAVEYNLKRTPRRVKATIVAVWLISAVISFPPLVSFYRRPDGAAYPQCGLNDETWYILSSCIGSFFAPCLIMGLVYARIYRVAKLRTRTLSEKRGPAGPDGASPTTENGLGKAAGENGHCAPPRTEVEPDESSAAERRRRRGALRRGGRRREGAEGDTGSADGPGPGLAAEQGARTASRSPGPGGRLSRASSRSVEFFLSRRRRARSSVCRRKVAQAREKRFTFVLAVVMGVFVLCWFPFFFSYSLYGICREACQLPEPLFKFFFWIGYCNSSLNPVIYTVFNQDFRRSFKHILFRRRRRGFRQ
T1 sequence (P19328 whole entry): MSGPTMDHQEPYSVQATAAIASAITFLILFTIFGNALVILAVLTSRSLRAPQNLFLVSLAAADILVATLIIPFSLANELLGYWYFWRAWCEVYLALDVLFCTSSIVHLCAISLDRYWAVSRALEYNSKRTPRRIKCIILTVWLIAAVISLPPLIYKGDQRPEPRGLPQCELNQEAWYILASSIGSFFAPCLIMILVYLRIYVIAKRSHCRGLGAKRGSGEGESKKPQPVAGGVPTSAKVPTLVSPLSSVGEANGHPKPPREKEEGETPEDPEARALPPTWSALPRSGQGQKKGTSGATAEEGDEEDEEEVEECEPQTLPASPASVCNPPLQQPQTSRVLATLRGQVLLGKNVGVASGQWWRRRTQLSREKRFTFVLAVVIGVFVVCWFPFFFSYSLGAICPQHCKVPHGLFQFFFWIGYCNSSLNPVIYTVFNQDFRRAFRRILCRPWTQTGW
T1 sequence (P22909 whole entry): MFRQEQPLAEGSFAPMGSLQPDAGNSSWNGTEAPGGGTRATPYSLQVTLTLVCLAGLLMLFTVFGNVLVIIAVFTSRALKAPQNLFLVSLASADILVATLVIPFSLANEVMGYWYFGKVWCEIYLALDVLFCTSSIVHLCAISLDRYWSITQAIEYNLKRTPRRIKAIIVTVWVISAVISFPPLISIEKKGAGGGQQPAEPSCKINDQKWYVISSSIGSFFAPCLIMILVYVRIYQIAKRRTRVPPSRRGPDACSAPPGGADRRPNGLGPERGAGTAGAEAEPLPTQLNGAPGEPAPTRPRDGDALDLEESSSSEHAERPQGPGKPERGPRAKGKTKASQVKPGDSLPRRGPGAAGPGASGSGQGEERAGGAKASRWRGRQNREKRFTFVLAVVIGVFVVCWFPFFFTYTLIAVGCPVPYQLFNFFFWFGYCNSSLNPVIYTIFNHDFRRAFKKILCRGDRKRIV
Method in brief: (§1)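 Male Sprague-Dawley rat cerebral cortex membranes (50-150 µg/mL protein) in 50 mM Tris-HCl pH 7.7 with [3H]rauwolscine. Incubated 2 h at 4 °C; phentolamine 10^-5 M defined nonspecific binding. At least four concentrations from 10^-10 to 10^-3 M, each in duplicate. Bound ligand was filtered and counted by scintillation.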

[2] = biological target: T2, Adrenergic receptor alpha-1 (Rattus norvegicus, UniProt P15823+P23944+P43140); test: Binding affinity against alpha-1 adrenergic receptor in rat using [3H]prazosin as radioligand
T2 sequence (P15823 whole entry): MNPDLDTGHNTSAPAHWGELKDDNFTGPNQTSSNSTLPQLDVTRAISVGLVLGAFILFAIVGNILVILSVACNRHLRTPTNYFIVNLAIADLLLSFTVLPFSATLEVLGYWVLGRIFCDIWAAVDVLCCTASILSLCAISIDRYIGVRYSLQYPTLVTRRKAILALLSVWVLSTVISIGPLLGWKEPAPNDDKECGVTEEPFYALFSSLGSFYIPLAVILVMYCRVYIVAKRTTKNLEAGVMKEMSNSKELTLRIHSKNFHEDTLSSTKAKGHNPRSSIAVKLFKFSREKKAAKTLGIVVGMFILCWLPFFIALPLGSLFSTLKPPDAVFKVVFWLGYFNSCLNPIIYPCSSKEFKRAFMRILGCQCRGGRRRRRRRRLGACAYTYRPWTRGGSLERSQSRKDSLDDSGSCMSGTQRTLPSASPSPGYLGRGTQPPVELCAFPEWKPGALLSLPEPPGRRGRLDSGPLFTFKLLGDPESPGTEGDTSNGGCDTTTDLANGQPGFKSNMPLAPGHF
T2 sequence (P23944 whole entry): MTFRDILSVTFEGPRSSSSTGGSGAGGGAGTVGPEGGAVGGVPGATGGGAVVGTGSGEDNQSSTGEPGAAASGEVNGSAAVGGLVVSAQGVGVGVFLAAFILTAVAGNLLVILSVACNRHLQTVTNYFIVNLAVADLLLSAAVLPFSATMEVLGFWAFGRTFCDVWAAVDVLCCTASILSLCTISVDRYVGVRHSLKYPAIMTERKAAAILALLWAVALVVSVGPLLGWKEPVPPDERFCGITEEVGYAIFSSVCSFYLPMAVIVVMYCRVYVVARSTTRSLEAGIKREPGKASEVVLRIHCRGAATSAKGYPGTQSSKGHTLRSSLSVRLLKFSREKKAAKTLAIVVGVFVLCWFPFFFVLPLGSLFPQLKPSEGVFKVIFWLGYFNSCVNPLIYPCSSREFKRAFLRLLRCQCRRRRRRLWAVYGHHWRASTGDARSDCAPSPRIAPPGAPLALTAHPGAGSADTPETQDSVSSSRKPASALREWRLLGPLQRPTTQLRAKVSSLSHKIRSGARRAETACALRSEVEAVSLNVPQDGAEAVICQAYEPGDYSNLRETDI
T2 sequence (P43140 whole entry): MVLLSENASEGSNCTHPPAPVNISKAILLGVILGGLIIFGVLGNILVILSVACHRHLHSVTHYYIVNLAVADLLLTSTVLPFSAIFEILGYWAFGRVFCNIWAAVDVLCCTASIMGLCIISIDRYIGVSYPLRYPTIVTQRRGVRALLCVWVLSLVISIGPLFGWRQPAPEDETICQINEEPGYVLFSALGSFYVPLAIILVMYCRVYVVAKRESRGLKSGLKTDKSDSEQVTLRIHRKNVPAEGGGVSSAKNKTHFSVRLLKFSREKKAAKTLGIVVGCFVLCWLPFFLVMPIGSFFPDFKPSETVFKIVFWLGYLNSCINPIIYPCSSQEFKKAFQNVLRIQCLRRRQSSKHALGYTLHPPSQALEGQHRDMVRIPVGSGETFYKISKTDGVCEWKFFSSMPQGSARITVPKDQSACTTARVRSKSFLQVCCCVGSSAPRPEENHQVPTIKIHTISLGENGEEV
Method in brief: as §1, with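 “liver” for “cerebral cortex”, “[3H]prazosin.” for “[3H]rauwolscine.”, “50 min” for “2 h”, “25” for “4”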

[3] = biological target: Adrenergic receptor alpha (Rattus norvegicus) (UniProt P15823+P23944+P43140+P22086+P19328+P22909); test: Relative affinities for Alpha1 and alpha-2 adrenergic receptors in rat

| SMILES | Ki [1] [nM] | Ki [2] [µM] | Ratio [3] |
| --- | --- | --- | --- |
| NCC1Cc2c1ccc(O)c2O (configuration not stated) | 170 | 16 | 98 |
| CCN(CC)CC1CCc2c1ccc(O)c2O (configuration not stated) | 320 | 3.6 | 11 |
| CN(C)CC1CCc2c1ccc(O)c2O (configuration not stated) | 25 | 6.9 | 270 |
| CC(C)NCC1CCc2c1ccc(O)c2O (configuration not stated) | 660 | 4.6 | 6.9 |
| NCC1CCCc2cc(O)c(O)cc21 (configuration not stated) | 5100 | 15 | – |
| CC(C)NCC1CCCc2c1ccc(O)c2O (configuration not stated) | 4700 | 6.6 | – |
| NCC1CCc2cc(O)c(O)cc21 (configuration not stated) | 520 | 26 | – |
| CCCN(CCC)CC1CCCc2c1ccc(O)c2O (configuration not stated) | 180 | 7.9 | – |
| CCCN(CCC)CC1CCCc2cc(O)c(O)cc21 (configuration not stated) | 600 | 16 | – |
| CN(C)CC1CCCc2c1ccc(O)c2O (configuration not stated) | 660 | 13 | – |
| CCCN(CCC)CC1CCc2c1ccc(O)c2O (configuration not stated) | 470 | 7.4 | 16 |
| CNCC1CCCc2c1ccc(O)c2O (configuration not stated) | 44 | 7.9 | – |
| CN(C)CC1CCc2cc(O)c(O)cc21 (configuration not stated) | 860 | 13 | – |
| Brc1c(NC2=NCCN2)ccc2nccnc12 [BRIMONIDINE] | – | 0.74 | – |
| NCC(O)c1cc(O)c(O)cc1F (configuration not stated) | – | 0.65 | – |
| CNCC1CCCc2cc(O)c(O)cc21 (configuration not stated) | 1300 | 8.7 | – |

| SMILES | Ki [1] [nM] | Ki [2] [µM] | Ratio [3] |
| --- | --- | --- | --- |
| NCC1CCCCc2c1ccc(O)c2O (configuration not stated) | 880 | 27 | 30 |
| NCC1CCc2c1ccc(O)c2O (configuration not stated) | 15 | 8.6 | 560 |
| CC(C)NCC1CCCc2cc(O)c(O)cc21 (configuration not stated) | 2500 | 14 | – |
| NCC1Cc2cc(O)c(O)cc21 (configuration not stated) | 200 | 5 | – |
| CN(C)CC1CCCc2cc(O)c(O)cc21 (configuration not stated) | 700 | 13 | – |
| NCC1CCCc2c1ccc(O)c2O (configuration not stated) | 47 | 13 | – |
| NCC1CCCCc2cc(O)c(O)cc21 (configuration not stated) | 19000 | 11 | – |
| CCCN(CCC)CC1CCc2cc(O)c(O)cc21 (configuration not stated) | 690 | 29 | – |
| CCNCC1CCc2c1ccc(O)c2O (configuration not stated) | 130 | 2.5 | 20 |
| NCC(O)c1ccc(O)c(O)c1F (configuration not stated) | 1400 | 25 | – |
| CC(C)NCC1CCc2cc(O)c(O)cc21 (configuration not stated) | 3800 | 11 | – |
| CN(C)CC1Cc2c1ccc(O)c2O (configuration not stated) | 21 | 3.3 | 160 |
| CCNCC1CCCc2c1ccc(O)c2O (configuration not stated) | 200 | 7.9 | 40 |
| CCN(CC)CC1CCCc2c1ccc(O)c2O (configuration not stated) | 250 | 3.1 | 13 |
| CNCC1CCc2c1ccc(O)c2O (configuration not stated) | 7 | 2 | 290 |
